Assay results from publication PMC11617404 (iScience, 2024).
Values belong to the molecule of their own block, whether it stands above or below them.

Assays:
[1] = target: T1, HYlight (Bacillus subtilis, UniProt O32253); assay: Metal binding assay on purified HYlight; settings: 150 mM NaCl or KCl, 0.1 mM EDTA
[2] = test system: HepG2 cells; assay: Gluconeogenesis induction with FBP1 or PFK inhibition, HYlight imaging; assay type: cell-based, human
Summary of the method: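 HepG2 cells were kept in DMEM Glutamax with 25 mM lactate and 0.65 mM pyruvate. After transfection, 50 μM dexamethasone and 100 nM glucagon were added; normal medium served as comparison. The PFK inhibitor (20 μM) was given 24 h before the assay, and the FBP1 inhibitor (20 μM) acutely. After 1 h glucose starvation, cells were imaged with dexamethasone and glucagon (60 min each), FBP1 inhibitor (30 min), then 15 mM glucose (25 min). Read-out was 488/405 nm ratio; n ≥ 3, 50 cells each.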

[3] = target: T1, HYlight; assay: Titration of purified HYlight with oligomycin or 2-DG; assay type: binding; settings: increasing concentrations, Figure S1E
[4] = test system: HepG2 cells; assay: ECAR and OCR during glycolytic stress test; assay type: cell-based, human; settings: 1 h glucose starvation, 10 mM glucose, 10 μM oligomycin, 100 mM 2-DG
Summary of the method: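 HepG2 cells in Seahorse plates were transfected the next day with the sensor or its null variant. At 24 h they were glucose-starved for 1 h in XF DMEM (pH 7.4, 2 mM glutamine, no glucose, no phenol red) in a CO2-depleted incubator, and the medium was renewed. Additions: 10 mM glucose, 10 μM oligomycin, then 100 mM 2-DG in two 50 mM steps. OCR (pmol O2/min) was normalized to cell number by BCA protein assay; n = 3.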

[5] = FBP quantification with HYlight in primary mouse hepatocytes; assay type: cell-based
Summary of the method: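 Hepatocytes were transfected with HYlight plasmid 2 h after seeding; medium was replaced 12 h later. Cells were glucose-starved 1 h in glucose-free Seahorse XF DMEM (pH 7.4, 2 mM glutamine), then given 10 mM glucose. Confocal 488/405 ratios were normalized to post-2-DG values and read against an in vitro FBP curve (ΔR/R10) mimicking ionic strength and metabolic competition. n = 3, ≥50 cells each.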

[6] = target: T1, HYlight; assay: Titration of purified recombinant HYlight, excitation ratio F500/F400; assay type: binding; settings: for average fluorescence ratio: 1 μM FBP, Figure 6D; for maximum ratiometric value (fluorescence ratio): Figure 6A; for fluorescence ratio (maximum): Figure 7A; for maximum fluorescence ratio: purified HYlight, titration from low μM to mM range, Figure 5C
Summary of the method: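 Purified sensor (200 nM) was scanned at excitation 350–520 nm, emission 560 nm, 25°C, with ratio F500/F400. For ionic strength, protein in TBS (0 mM NaCl, 50 mM Tris-HCl pH 7.6) was titrated with FBP and NaCl 0–150 mM. The buffer series compared 25 mM MES/CHES/HEPES, PBS and Britton-Robinson pH 8, pH-adjusted with NaOH; n = 3.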

[7] = test system: FBPase-1; settings: FBPase-1 for FBP, gluconeogenic conditions; cited from earlier work
[8] = test system: HepG2 cells; assay: FBP added to the media of non-permeabilized HepG2 cells expressing HYlight; assay type: cell-based, human; settings: intact HepG2 cells, increasing FBP in the media, no saponin
[9] = test system: PFK-1; settings: PFK-1 toward FBP; ref BRENDA:EC2.7.1.11; Zheng and Kemp[47]; cited from earlier work
[10] = test system: aldolase; settings: cited from earlier work
[11] = target: T1, HYlight; assay: Phosphate titration assay on purified HYlight; assay type: binding
Summary of the method: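 Purified sensor (200 nM) or null variant was tested in SEC buffer pH 8 with TBS or PBS. Separately, 200 mM Sorensen's phosphate pH 8 was titrated from the nM to mM range into sensor in 50 mM Tris pH 8, with or without 100 μM FBP, keeping conductivity constant. Excitation was scanned 350–520 nm, emission 560 nm, 25°C; read-out was the F500/F400 ratio change; n = 3.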

[12] = target: T1, HYlight; assay: Dihydroxyacetone phosphate competition assay on purified HYlight; assay type: binding; settings: purified HYlight in the presence of 100 μM FBP, Figure 5D
Summary of the method: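 Protein was IPTG-induced (0.5 mM, overnight, 30°C), purified by Ni2+ affinity and size exclusion, and used at 200 nM. DHAP was titrated with or without 100 μM FBP, and with or without cytosolic ionic strength (140 mM K+, 12 mM Na+) plus a metabolic mix. Excitation was scanned 350–520 nm with emission at 560 nm, 25°C. Ratio R = F500/F400, ΔR/R0 = (Rt−Rt=0)/Rt=0; n = 3.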

[13] = target: T1, HYlight; settings: cited from earlier work
[14] = test system: HepG2, HLE, and Huh6 cells; assay: Glucose titration, HYlight confocal imaging in hepatoma cell lines; assay type: cell-based, human
Summary of the method: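 Hepatoma lines expressing codon-optimized cytosolic sensor (Lipofectamine, medium changed at 24 h) were glucose-starved for 1 h in XF DMEM pH 7.4 without glucose. They were imaged 10 min, then given increasing glucose every 10 min up to 40 mM, then 50 mM 2-DG. The 488/405 nm confocal ratio was min-max normalized, and the Hill coefficient was taken from ratio versus glucose; n = 3, ≥50 cells each.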

[15] = test system: HLE cells; assay: Glycolytic stress test, HYlight confocal imaging in HLE cells; assay type: cell-based, human; settings: after the addition of 10 mM glucose
Summary of the method: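 Transfected HLE cells were glucose-starved for 1 h in XF DMEM pH 7.4 (2 mM glutamine, no glucose) and imaged 10 min. They then received 10 mM glucose for 30 min, 2.5 μM oligomycin for 30 min and 50 mM 2-DG for 30 min. The 488/405 nm ratio was followed over time and min-max normalized.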

[16] = test system: primary mouse hepatocytes; assay: Glucose titration, HYlight confocal imaging in primary mouse hepatocytes; assay type: cell-based; settings: 1 h glucose starvation, glucose 0–40 mM added every 10 min
Summary of the method: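 Hepatocytes were isolated by two-step collagenase perfusion via the vena cava and cultured in William's medium with 10% FBS and 10 mM HEPES. They were transfected 2 h after seeding, with medium changed at 12 h. After 1 h starvation in glucose-free XF DMEM pH 7.4, cells were imaged 10 min, given glucose in steps every 10 min to 40 mM, then 100 mM 2-DG. The 488/405 nm ratio was recorded; n = 3, ≥50 cells each.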

[17] = test system: primary mouse hepatocytes; assay: Hypoxia induction assay; assay type: cell-based; settings: 1 mM overnight, 1 h starvation
Summary of the method: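 Transfected primary mouse hepatocytes received 1 mM DMOG 24 h before and during the assay, with DMSO as blank. After 1 h glucose starvation they were given 20 mM glucose (35 min), a further 20 mM glucose (10 min), then 100 mM 2-DG (10 min), with the 488/405 nm ratio recorded.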

[18] = test system: HepG2 cells; assay: Hypoxia induction assay; assay type: cell-based, human; settings: 1 mM overnight, 1 h starvation
Summary of the method: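 Transfected HepG2 cells received 1 mM DMOG 24 h before the assay, kept throughout, with DMSO as blank. After 1 h glucose starvation, cells were imaged for 30 min after 10 mM glucose, following the 488/405 nm ratio. n ≥ 5, 50 cells per replicate.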

T1 sequence (O32253 96-340, other chains not shown): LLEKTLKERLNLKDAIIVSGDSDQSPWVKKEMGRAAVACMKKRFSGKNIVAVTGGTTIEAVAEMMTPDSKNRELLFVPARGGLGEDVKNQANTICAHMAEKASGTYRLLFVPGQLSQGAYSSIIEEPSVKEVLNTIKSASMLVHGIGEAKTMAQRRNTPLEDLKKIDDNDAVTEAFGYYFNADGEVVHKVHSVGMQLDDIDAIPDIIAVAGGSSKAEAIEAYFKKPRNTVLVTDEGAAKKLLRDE

Molecule: O=C(O)CN(CCN(CC(=O)O)CC(=O)O)CC(=O)O [EDTA, ethylenediaminetetraacetic acid]
effect on response and apparent KD value of HYlight for FBP [1]: did not alter the response or the apparent KD value

Molecule: O=S(=O)(Nc1nc2cc(Cl)ccc2o1)c1cc(Cl)ccc1Cl [5-chloro-2-(N-(2,5-dichlorobenzenesulfonamide))-benzoxazole]
FBP level (HYlight ratio) after glucose addition ([2]; 20 μM inhibitor, gluconeogenic medium, 15 mM glucose): increase of FBP to levels comparable to those seen with standard media

Molecule: CC[C@H]1/C=C/C=C/C[C@@H](C)[C@H](O)[C@@](C)(O)C(=O)[C@@H](C)[C@H](O)[C@@H](C)C(=O)[C@@H](C)[C@H](O)[C@@H](C)/C=C/C(=O)O[C@@H]2[C@H](C)[C@H](CC1)O[C@]1(CC[C@H](C)[C@H](C[C@@H](C)O)O1)[C@H]2C [oligomycin, Oligomycin A]
direct effect on ratiometric response of purified HYlight [3]: do not directly interact with HYlight
change of oxygen consumption rate (OCR) [4]: decrease in oxygen consumption

direct effect on ratiometric response of purified HYlight [3]: do not directly interact with HYlight
Molecule: O=CC[C@@H](O)[C@H](O)[C@H](O)CO [2-DG, 2-deoxy-D-glucose]
change of oxygen consumption rate (OCR) [4]: increase in the OCR

FBP concentration in primary mouse hepatocytes (HYlight) ([5]; after 10 mM glucose): 21 µM
FBP concentration in primary mouse hepatocytes (HYlight) ([5]; before glucose addition): 15 µM
average fluorescence ratio ([6]; TBS with 0 mM NaCl): 1.87
average fluorescence ratio ([6]; TBS with 150 mM NaCl): 0.94
maximum ratiometric value (fluorescence ratio) ([6]; Britton-Robinson phosphate buffer): 1
fluorescence ratio (maximum) ([6]; CIS (140 mM KCl and 12 mM NaCl)): 3.5
fluorescence ratio (maximum) ([6]; CIS + metabolic mix solution): 3.5
maximum ratiometric value (fluorescence ratio) ([6]; MES-CHES-HEPES buffer): ~3
maximum ratiometric value (fluorescence ratio) ([6]; PBS): 2
maximum fluorescence ratio [6]: 2
fluorescence ratio (maximum) ([6]; working buffer, 125 mM NaCl): 2
entry of FBP from the media into cells (HYlight ratio unchanged) [8]: could not cross the membrane
Molecule: O=C(COP(=O)(O)O)[C@@H](O)[C@H](O)[C@H](O)COP(=O)(O)O [FBP, fructose 1,6-bisphosphate]
specificity constant [7]: 23 mM⁻^1s⁻^1
turnover rate [9]: 111 s⁻¹
specificity constant ([10]; aldolase for FBP): 4.7 mM⁻^1s⁻^1

effect of phosphate titration on fluorescence response ([11]; in the presence of 100 μM FBP): decrease in fluorescence response
Molecule: phosphate
effect of phosphate titration on 500/400 fluorescence ratio ([11]; in the absence of FBP): increase in the 500/400 fluorescence ratio

Molecule: O=C(/C=C/c1cccnc1)c1ccncc1 [3PO, (2E)-3-(3-Pyridinyl)-1-(4-pyridinyl)-2-propen-1-one]
decrease in FBP levels after glucose addition ([2]; 20 μM, 24 h treatment, gluconeogenic media): not observed
FBP levels (HYlight ratio) after glucose addition ([2]; 20 μM, 24 h treatment, normal media): significant decrease in the FBP levels

Molecule: [Na+] [Na^+]
effect on response and apparent KD value of HYlight for FBP [1]: did not alter the response or the apparent KD value

maximum fluorescence ratio [6]: 0.75
DHAP concentration at which significant competition was observed [12]: above 2.5 mM
Molecule: O=C(CO)COP(=O)(O)O [DHAP, dihydroxyacetone phosphate]

Molecule: O=P(O)(O)OC[C@H]1O[C@@](CO)(OP(=O)(O)O)[C@@H](O)[C@@H]1O [fructose 2,6-bisphosphate]
binding to HYlight [13]: can also bind

Molecule: O=CC(O)COP(=O)(O)O (stereo not shown) [glyceraldehyde 3-phosphate]
turnover rate ([10]; aldolase toward glyceraldehyde 3-phosphate, ref BRENDA:EC4.1.2.13, Plater et al.[48]): 8.2 s⁻¹

Molecule: OC[C@H]1OC(O)[C@H](O)[C@@H](O)[C@@H]1O (stereo partly shown) [glucose]
glucose concentration needed for HYlight changes ([14]; 1 h glucose starvation, glucose 0–40 mM added every 10 min): 5 mM
hill coefficient of HYlight ratio against glucose concentration ([14]; HLE, HepG2, Huh6 cell lines and primary mouse hepatocytes, Figure 1C): approximately 1
change of oxygen consumption rate (OCR) [4]: decrease in oxygen consumption
time to maximum HYlight response [15]: 30 min
glucose concentration after which HYlight changes were detected [16]: 20 mM

Molecule: COC(=O)CNC(=O)C(=O)OC [DMOG, dimethyloxalylglycine]
basal fluorescence (HYlight ratio) [17]: significant increase in basal fluorescence
response to glucose (HYlight ratio) [17]: diminished or absent response to glucose
basal fluorescence (HYlight ratio) [18]: significant increase in basal fluorescence
response to glucose (HYlight ratio) [18]: diminished or absent response to glucose

Molecule: [K+] [K^+]
effect on response and apparent KD value of HYlight for FBP [1]: did not alter the response or the apparent KD value
